Measurements taken from PubChem BioAssay AID463111 (Johns Hopkins Ion Channel Center, 2010).
Out of some 310,000 compounds screened, about 2,800 (0.9%) were called active.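 The calls were made as follows: active = B-score of the integrated calcium signal more than 4 SD below the library mean, with starting fluorescence not abnormally high; inactive = the rest.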 For the sample, actives were picked, then their nearest neighbours and some compounds at random. Residues, ends and D or L forms follow the SMILES beside them. *: point of attachment. Bz = O=C(c1ccccc1)*

Test: enhancers of RGS4 function in calcium signaling – cell-based, HEK293 M3R inducible RGS4, calcium flux, primary screen (AID 463111);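 as to B-score: negative B-score means reduced calcium response which marks RGS4 activation or potentiation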
Settings: HEK293 M3R/inducible RGS4, carbachol calcium flux Fluo4, at 10 µM; active compounds read low
Method in brief: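 Material: M3R-expressing HEK293 line, RGS4 induced by doxycycline | Schedule: Overnight RGS4 induction, 30 min dye load 37 °C, 20 min compound RT | Measured by: Fluo4 fluorescence kinetic imaging of calcium | Read-out: Integrated calcium ratio converted to B score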

Row | Compound | B-score
1 | CC(C)=CCCC(C)CN1CCC(n2nccc2NC(=O)c2ccccc2)CC1 (centres undefined) | inactive
2 | O=C(COC(=O)c1cnccn1)Nc1ccc(Cl)cc1C(F)(F)F | inactive
3 | O=C(NC1(C(F)(F)F)NC(=O)N(Cc2cccnc2)C1=O)c1ccccc1Cl (centres undefined) | inactive
4 | Cc1ccc(-c2nn(-c3ccccc3)cc2/C=C2\SC(=S)N(CCCCCC(=O)O)C2=O)o1 | -7.93 (active)
5 | Cc1cc(/C=C2/C(=N)N3C(=NC2=O)SN=C3S(C)(=O)=O)c(C)n1-c1ccccc1 | inactive
6 | O=C(CN1C(=O)COc2ccccc21)NCCN1CCc2ccccc2C1 | inactive
7 | Cc1ccc(N(Cc2ccccc2O)C(=O)c2ccccc2F)cc1 | inactive
8 | CC1CCN(c2ccc(S(=O)(=O)Nc3cc(C(=O)O)cc(C(=O)O)c3)cc2[N+](=O)[O-])CC1 | inactive
9 | COc1ccc(CN2CC[C@H]3C=CC[C@@H](C(=O)N4CCOCC4)[C@H]3C2=O)cc1OC | inactive
10 | Cc1cc(C)c2nc3nc(C)cc(C)c3c(N)c2c1 | -7.22 (active)
11 | Cc1ccc(NC(=O)c2oc3ccccc3c2C)c([N+](=O)[O-])c1 | inactive
12 | Clc1ccc(COn2c(-c3ccc(Cl)cc3Cl)nc3ncccc32)cc1 | -8.26 (active)
13 | CCCCCN(C(=O)NC(=O)Nc1ccccc1OC)S(C)(=O)=O | inactive
14 | CCCN(CCC)c1nc2c(C)cccn2c(=O)c1/C=C1/SC(=S)N(Cc2ccco2)C1=O | inactive
15 | CCCCN1C(=O)/C(=C2/Sc3ccc(Cl)cc3N2CC)SC1=S | inactive
16 | COc1ccc(NC(=O)c2sc3nc(C)nc(N4CCN(c5ccccn5)CC4)c3c2C)c(OC)c1 | inactive
17 | CCSc1nc(=S)n(CC)c(C)c1C(C)=O | inactive
18 | O=C(/C=C/c1ccc(F)cc1)Nc1cccc(S(=O)(=O)Nc2cccc(C(F)(F)F)c2)c1 | inactive
19 | Cc1ccc(N2C(=O)CC(Nc3cccc4ccccc34)C2=O)cc1 (centres undefined) | -8.55 (active)
20 | CC(C)N1C(=O)N(c2ccccc2)C(C)(O)CC1(C)C (centres undefined) | inactive
21 | O=C1c2ccccc2C(=O)c2c1cccc2N1CCN(C/C=C/c2ccccc2)CC1 | inactive
22 | OCCC1CN(Cc2ccc3nsnc3c2)CCN1C1CCCC1 (centres undefined) | -8.81 (active)
23 | CCOc1cc(/C=N/NC(=O)c2ccc(CSc3nncn3C)cc2)ccc1OCC(=O)N1CCOCC1 | inactive
24 | CC(CCc1ccccc1)NC(=O)COC(=O)c1ccc(F)cc1 (centres undefined) | inactive
25 | Cn1nnnc1SCC(=O)Nc1nc2ccccc2s1 | -7.23 (active)
26 | CCOc1ccccc1NC(=O)C1CCCN(S(=O)(=O)c2ccccc2)C1 (centres undefined) | inactive

Row | Compound | B-score
27 | Cc1ccc(OCC(=O)NC(C)c2ccccc2)cc1C (centres undefined) | inactive
28 | Cc1nn(Cc2ccc(C(=O)N3N=C(C(F)F)CC3(O)C(F)F)cc2)c(C)c1[N+](=O)[O-] (centres undefined) | inactive
29 | CCCCn1c(N)c(N(CC)C(=O)c2ccccc2C(F)(F)F)c(=O)[nH]c1=O | inactive
30 | COc1ccc(C2c3ccc(O)cc3Oc3ncn(CCCO)c(=N)c32)cc1OC (centres undefined) | inactive
31 | O=C(NCC1CCCO1)c1cc2c([nH]c3ccccc32)c(-c2ccc(F)cc2)n1 (centres undefined) | -11.5 (active)
32 | COc1ccc(C2=NN(C(=O)CSc3nc(=O)n4ccc(C)cc4n3)C(c3ccc(C)cc3)C2)cc1 (centres undefined) | inactive
33 | O=C(NCc1ccc(F)cc1)C1CCN(C(=O)Nc2ccc(F)cc2)CC1 | inactive
34 | CN(C)CCCN(C(=O)c1ccc(S(=O)(=O)N2CCCCCC2)cc1)c1nc2ccc(Br)cc2s1 | inactive
35 | O=C(NC(Cc1ccccc1)C(=O)N1CCCC1C(=O)O)c1ccccc1 (stereo not drawn) (Bz-Phe-Pro-OH; configuration not given here) | inactive
36 | O=C(N/N=C/c1ccsc1)c1cc(O)cc(O)c1 | inactive
37 | Cc1cccc(NS(=O)(=O)c2ccc(C(=O)NCC(C)(C)N3CCOCC3)cc2)c1C | inactive
38 | O=C(NCCCN1CCOCC1)c1cc2c(s1)CCC2 | inactive
39 | O=C(NCc1ccncc1)C1CCN(C(=O)c2cccc(Cl)c2)CC1 | inactive
40 | Cn1nc(C(F)(F)F)c2cc(NC(=O)OCC(C)(C)C)sc21 | inactive
41 | Fc1ccc(Cn2nnnc2C(c2cccs2)N2CCCCCC2)cc1 (centres undefined) | inactive
42 | CCCCCCC(O)(CCN1CCCCC1)c1ccccc1 (centres undefined) | inactive
43 | CCCc1ccc(OCc2ccc(C(=O)N/N=C/c3cccc([N+](=O)[O-])c3)o2)c(OC)c1 | inactive
44 | COc1cc(NC(=S)NCCSc2ccc(C)cc2)cc(OC)c1 | inactive
45 | CN(C)CCOC1c2ccccc2-c2ccccc21 | inactive
46 | CC(CC(=O)N1CCN(S(=O)(=O)c2ccccc2)CC1)n1cncn1 (centres undefined) | inactive
47 | O=C(NCc1ccncc1)C(=O)NCC1OCCN1S(=O)(=O)c1ccc(Br)cc1 (centres undefined) | inactive
48 | CC(C)c1ccc2c(c1)c(SC(C)(C)C)c(CC(C)(C)C(=O)O)n2Cc1ccc(Cl)cc1 | -7.99 (active)
49 | Cc1cc(C)c2nc(-c3ccco3)cc(C(=O)O)c2c1 | inactive
50 | O=C(Cn1c(N2CCN(C/C=C/c3ccccc3)CC2)nc2ccccc21)c1ccccc1 | -8 (active)
51 | Cc1ccc(CN(C)Cc2cc(=O)oc3cc(C)c(Cl)cc23)cc1 | inactive
52 | CCC(CC)COC(=O)C1=C(C)NC(=O)NC1c1ccc([N+](=O)[O-])cc1 (centres undefined) | inactive

Row | Compound | B-score
53 | Cc1onc(C(=O)NN)c1C(=O)N1CCN(C(c2ccccc2)c2ccccc2)CC1 | inactive
54 | C=CS(=O)c1sc(Cl)c(N2CCOCC2)c1[N+](=O)[O-] (centres undefined) | inactive
55 | O=c1[nH]cccc1-c1nc2ccccc2n1Cc1ccc(Cl)cc1 | inactive
56 | C=CCNC(=O)COC(=O)CNC(=O)c1cc(Cl)cc([N+](=O)[O-])c1 | inactive
57 | CN(C)c1ccc2c(=O)[nH][nH]c(=O)c2c1 | inactive
58 | COc1ccc(C(=O)/C=C/c2ccc(-c3ccccc3)cc2)cc1CSCC(=O)O | -7.93 (active)
59 | COc1ccccc1CNC(=O)C1CCN(C(=O)[C@@H]2Cc3ccccc3CN2)CC1 | inactive
60 | Cc1cc(C(=O)OCC(=O)Nc2ccc(F)c(F)c2)c(C)o1 | inactive
61 | COc1cccc(-c2cc3nc4c(c(N5CCC6(CC5)OCCO6)n3n2)CCCC4)c1 | -7.88 (active)
62 | COc1ccc(-c2nn(-c3ccccc3)cc2/C=C2/SC(=S)N(CCCC(=O)O)C2=O)c(C)c1 | inactive
63 | COc1ccccc1-c1cnn2c(N3CCOCC3)cc(C)nc12 | inactive
64 | COc1cccc(CNC(=O)CCC2CCCN(C(=O)c3ccc(F)c(Cl)c3)C2)c1 (centres undefined) | inactive
65 | CN1CCN(CCCNC(=O)c2ccc(/C=C3\Oc4ccccc4N(Cc4ccc(Cl)cc4)C3=O)cc2)CC1 | -7.39 (active)
66 | CC(C)Cn1c(CCC(=O)O)ccc1-c1cccs1 | -7.21 (active)
67 | O=C(COC(=O)/C=C/c1ccc(S(=O)(=O)N2CCCCCC2)cc1)NCc1ccccc1Cl | inactive
68 | O=C(O)CC(SCC(=O)Nc1ccc(Br)cc1)C(=O)O (centres undefined) | inactive
69 | c1ccc(-c2ccccc2OCCN2CCCCC2)cc1 | inactive
70 | CCOC(=O)C1=C(NC(=S)NC(=O)c2ccccc2)c2ccccc2CC1(C)C | -9.14 (active)
71 | CCOc1ccc(NC(=O)COc2ccc(S(=O)(=O)N3CCCC3)cc2)cc1 | inactive
72 | Cc1ccc(Cl)c(OCC(=O)NN2CCN(C)CC2)c1 | inactive
73 | CN(Cc1ccccc1F)C(=O)C(Cc1ccccc1)NC(=O)c1ccccc1 (centres undefined) | -7.13 (active)
74 | COc1ccccc1CCCNC(=O)C1CCC(=O)N(CCN2CCOCC2)C1 (centres undefined) | inactive
75 | O=C(NCc1ccccc1)[C@H]1C[C@@H]1[C@H](NP(=O)(c1ccccc1)c1ccccc1)c1ccccc1 | inactive
76 | COc1cccc(C(=O)Nc2cccnc2)c1OC | inactive
77 | COCCCn1c(CCC(=O)O)ccc1-c1ccc(F)cc1 | inactive
78 | CNS(=O)(=O)c1cccc(C(=O)NCC2CCCCC2)c1 | inactive

Row | Compound | B-score
79 | CC(C)c1ccc(OCC(O)Cn2cnc3ccccc32)cc1 (centres undefined) | inactive
80 | COc1ccc(NS(=O)(=O)c2ccc(N3CCN(CCO)CC3)c([N+](=O)[O-])c2)cc1 | inactive
81 | COC(=O)c1ccc(COc2ccc(/C=C/C(=O)c3ccc(OC)c(CSCC(=O)O)c3)cc2OC)cc1 | inactive
82 | N#CC1(C#N)C(C(=O)C23CC4CC(CC(C4)C2)C3)C12CCOCC2 (centres undefined) | inactive
83 | CCCCCCCCCCOC(=O)Cn1c(COc2cccc(OC)c2)[n+](C)c2ccccc21 | inactive
84 | CC1CN(/C=C/C(=O)C(F)(F)F)CC(C)O1 (centres undefined) | inactive
85 | CCCC(=O)NC(Nc1ccccc1OC)C(Cl)(Cl)Cl (centres undefined) | inactive
86 | CCS(=O)(=O)Nc1ccc(C2=NN(C(C)=O)C(c3cccs3)C2)cc1 (centres undefined) | inactive
87 | CCc1cccc(C)c1NS(=O)(=O)c1c(C)nc2sccn2c1=O | inactive
88 | Cc1ccc(-c2nn(-c3ccccc3)cc2C(=O)NCCCN2CCCC2=O)cc1 | inactive
89 | COC(=O)c1ccccc1NC(=O)CN(Cc1ccc(Cl)cc1)S(C)(=O)=O | inactive
90 | CCOC(=O)c1csc(NC(=O)c2ccc(S(=O)(=O)N3CCCC3)cc2)n1 | inactive
91 | CCc1ccc(OCC(=O)N(Cc2ccccc2)C2CCS(=O)(=O)C2)cc1 (centres undefined) | inactive
92 | Cc1cc(-c2nnc(SCC(=O)Nc3ccc(F)cc3)n2N)n[nH]1 | inactive
93 | COc1ccc(Cl)cc1NC(=O)CCS(=O)(=O)c1cc2c(cc1C)NC(=O)CO2 | -7.02 (active)
94 | O=C(NCCCN1CCOCC1)c1ccc2c(c1)N(Cc1cccc(F)c1)C(=O)c1ccccc1S2 | inactive
95 | COc1ccc(/C=C(\C#N)c2c[nH]c3ccccc23)cc1 | -9.16 (active)
96 | Cc1cccc(C(=O)Nc2ccc(C(=O)/C=C/c3cccs3)cc2)c1 | -10.5 (active)
97 | Cn1cnnc1Sc1ccc(CN2CCN(C3CCCC3)C(CCO)C2)o1 (centres undefined) | inactive
98 | COc1ccc(NC(=O)CN(C)C(=O)c2cc(-c3ccc(C)o3)nc3ccccc23)cc1 | inactive
99 | N/C(Cc1ccc([N+](=O)[O-])cc1)=N\OC(=O)C1CCCCC1 | inactive
100 | COc1cccc(C(=O)N/N=C(\C)c2cccc(NC(=O)c3ccc(F)cc3)c2)c1OC | -7.56 (active)
101 | O=C(N/N=C/c1cccc(O)c1)c1cc2c(ccc3ccccc32)o1 | inactive
102 | CCOc1ccc(N(C)Cc2cc(=O)oc3ccc(OC)cc23)cc1 | inactive
103 | CCCCOc1ccc(C(=O)NN2CCN(C)CC2)cc1 | inactive
104 | CCCCN1C(=O)/C(=C/C=C2/C=Cc3ccccc3N2CC)SC1=S | inactive
